We go through 25 molecules from ChEMBL document CHEMBL1148232, “Inhibitory activities against topoisomerase I and II by polyhydroxybenzoyl amide derivatives and their structure-activity relationship” (Bioorg Med Chem Lett, 2004).

Assay [1] relates to HeLa. Put plainly: Concentration required to inhibit S phase and G2/M phase in HeLa cells. In kind it is functional, cell-based. The note with it: Homo sapiens. In short, it runs like this: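 HeLa cells cultured with compound, then cell-cycle progression analysed by flow cytometry; read-out was the percentage of cells in the G0/G1, S and G2/M phases.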
The subject of assay [2] is HeLa. Put plainly: Growth inhibitory concentration of compound was determined against HeLa cells by alamar blue assay. In kind it is functional. The note with it: Homo sapiens. A general note: The colour change of resazurin is a common sign of viable cells or microbes.
Assay [3] deals with T1, DNA topoisomerase 1 (Homo sapiens, UniProt P11387).
T1 sequence (P11387 whole entry): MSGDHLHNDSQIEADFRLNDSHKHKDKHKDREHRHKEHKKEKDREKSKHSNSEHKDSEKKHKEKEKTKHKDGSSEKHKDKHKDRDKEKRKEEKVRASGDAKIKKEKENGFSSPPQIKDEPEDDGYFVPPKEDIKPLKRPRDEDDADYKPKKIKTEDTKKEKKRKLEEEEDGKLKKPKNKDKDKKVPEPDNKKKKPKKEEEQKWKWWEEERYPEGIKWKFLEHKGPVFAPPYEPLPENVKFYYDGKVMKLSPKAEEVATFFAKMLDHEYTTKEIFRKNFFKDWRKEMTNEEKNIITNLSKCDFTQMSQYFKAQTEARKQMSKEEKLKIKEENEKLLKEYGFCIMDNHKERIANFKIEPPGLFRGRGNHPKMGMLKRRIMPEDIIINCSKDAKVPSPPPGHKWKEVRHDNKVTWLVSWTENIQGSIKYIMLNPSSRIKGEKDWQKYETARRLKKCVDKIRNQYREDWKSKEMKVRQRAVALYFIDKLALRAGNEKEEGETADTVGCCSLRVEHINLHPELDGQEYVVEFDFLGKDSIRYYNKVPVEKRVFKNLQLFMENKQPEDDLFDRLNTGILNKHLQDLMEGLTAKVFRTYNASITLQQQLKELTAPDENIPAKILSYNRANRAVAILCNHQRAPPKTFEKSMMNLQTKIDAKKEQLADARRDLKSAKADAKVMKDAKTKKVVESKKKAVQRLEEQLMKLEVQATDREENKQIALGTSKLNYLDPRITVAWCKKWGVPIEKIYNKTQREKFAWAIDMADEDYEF
Put plainly: Inhibitory concentration against relaxation activity of DNA topoisomerase I by detecting the conversion of supercoiled pBR322 DNA to its relaxed form.

In assay [4] the target is T2, DNA topoisomerase II (Homo sapiens, UniProt P11388+Q02880). Put plainly: Inhibitory concentration against relaxation activity of DNA topoisomerase II by detecting the conversion of supercoiled pBR322 DNA to its relaxed form. The assay is classed as protein assay.
Assay [5] addresses T2, DNA topoisomerase II. Put plainly: Inhibition of relaxation activities of DNA topoisomerase II with respect to pBR322 DNA. The assay is classed as protein assay. The method, boiled down:
(§1)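 Ki from Lineweaver–Burk plots: the rate of relaxation of supercoiled pBR322 DNA by the topoisomerase was measured across a range of DNA substrate concentrations, with and without inhibitor.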

The target of assay [6] is T1, DNA topoisomerase 1. The experiment in a line: Inhibition of relaxation activities of DNA topoisomerase I with respect to pBR322 DNA. In short, it runs like this:
as §1

Regarding `CC[C@@]1(O)C(=O)OCc2c1cc1n(c2=O)Cc2cc3ccccc3nc2-1` [CAMPTOTHECIN], the Concentration in the assay on HeLa [1] stood at 0.1 µM. Besides, halving of growth in the assay with HeLa [2] (GI50) required 0.6 µM.
As for `O=C(Nc1cccc(NC(=O)c2ccc(O)c(O)c2)c1)c1ccc(O)c(O)c1`, the IC50 (in general, the concentration that inhibits the measured activity by half) on DNA topoisomerase 1 [3] was determined as 10 µM.
In turn, `CC(=O)Oc1ccc(C(=O)Nc2ccc(NC(=O)c3ccc(OC(C)=O)c(OC(C)=O)c3)cc2)cc1OC(C)=O` registered an IC50 at DNA topoisomerase 1 [3] of more than 100 µM.
At DNA topoisomerase 1 [3], `O=C(Nc1ccc(NC(=O)c2ccc(O)cc2)cc1)c1ccc(O)cc1` showed an IC50 of more than 100 µM.
At DNA topoisomerase 1 [3], `CC(=O)Oc1cc(C(=O)Nc2cccc(NC(=O)c3cc(OC(C)=O)c(OC(C)=O)c(OC(C)=O)c3)c2)cc(OC(C)=O)c1OC(C)=O` came in with an IC50 of 11.2 µM. That is a double-digit micromolar value.
`O=C(Nc1nc2ccccc2s1)c1ccc(O)c(O)c1` showed an IC50 against DNA topoisomerase 1 [3] of 16.9 µM.
`O=C(Nc1ccccc1NC(=O)c1ccc(O)cc1)c1ccc(O)cc1`: at DNA topoisomerase 1 [3], the IC50 is more than 100 µM.
At DNA topoisomerase 1 [3], `CC(=O)Oc1ccc(C(=O)Nc2cccc(NC(=O)c3ccc(OC(C)=O)c(OC(C)=O)c3)c2)cc1OC(C)=O` displayed an IC50 of 43.2 µM.
In turn, `CC(=O)Oc1ccc(C(=O)Nc2cccc(NC(=O)c3ccc(OC(C)=O)cc3)c2)cc1` showed an IC50 on DNA topoisomerase 1 [3] of more than 100 µM.
`CC(=O)Oc1ccc(C(=O)Nc2ccc(NC(=O)c3ccc(OC(C)=O)cc3)cc2)cc1` came in with an IC50 against DNA topoisomerase 1 [3] of more than 100 µM.
Consider `COc1cc([C@@H]2c3cc4c(cc3[C@@H](O[C@@H]3O[C@@H]5CO[C@@H](C)O[C@H]5[C@H](O)[C@H]3O)[C@H]3COC(=O)[C@H]23)OCO4)cc(OC)c1O` [ETOPOSIDE], for which, in the assay with HeLa [1], the Concentration worked out at 2 µM. Further, the GI50 (usually the concentration at which growth is held to half of that of the control) in the assay on HeLa [2] is 40 µM.
`CC(=O)Oc1cc(C(=O)Nc2ccc(NC(=O)c3cc(OC(C)=O)c(OC(C)=O)c(OC(C)=O)c3)cc2)cc(OC(C)=O)c1OC(C)=O` registered a half-maximal inhibitory concentration (IC50) against DNA topoisomerase 1 [3] of 8.6 µM. That is a single-digit micromolar value.
On the same count and under the same terms, the value for `O=C(Nc1ccc(NC(=O)c2ccc(O)c(O)c2)cc1)c1ccc(O)c(O)c1` was 2.6 µM.
For `CC(=O)Oc1ccc(C(=O)Nc2ccccc2NC(=O)c2ccc(OC(C)=O)c(OC(C)=O)c2)cc1OC(C)=O`, the IC50 against DNA topoisomerase 1 [3] came to 88 µM.
On the same count and under the same terms, then `CC(=O)Oc1ccc(C(=O)Nc2ccccc2NC(=O)c2ccc(OC(C)=O)cc2)cc1`, with more than 100 µM.
For the molecule `O=C(Nc1ccccc1NC(=O)c1ccc(O)c(O)c1)c1ccc(O)c(O)c1`, the half-inhibitory concentration (IC50) against DNA topoisomerase 1 [3] came out at 6.4 µM.
For the molecule `O=C(Nc1ccc(NC(=O)c2cc(O)c(O)c(O)c2)cc1)c1cc(O)c(O)c(O)c1`, the IC50 turned out to be 0.15 µM on DNA topoisomerase II [4] and 1.4 µM at DNA topoisomerase 1 [3].
In the case of `O=C(Nc1cccc(NC(=O)c2cc(O)c(O)c(O)c2)c1)c1cc(O)c(O)c(O)c1`, the IC50 against DNA topoisomerase II [4] amounted to 0.22 µM; against DNA topoisomerase 1 [3], 1.6 µM.
At DNA topoisomerase 1 [3], `O=C(Nc1ccccc1NC(=O)c1ccccc1)c1ccccc1` yielded a 50% inhibitory concentration (IC50) of more than 100 µM.
For the molecule `O=C(Nc1ccccc1NC(=O)c1cc(O)c(O)c(O)c1)c1cc(O)c(O)c(O)c1`, the IC50 was 0.09 µM against DNA topoisomerase II [4] and 0.9 µM on DNA topoisomerase 1 [3]. In addition, the Ki (usually a dissociation constant, usually derived from enzyme kinetics or from competition with a known ligand) was 0.0741 µM on DNA topoisomerase II [5] and 0.4 µM at DNA topoisomerase 1 [6]. Further, halving of growth in the assay with HeLa [2] (GI50) required 30 µM.
Take `O=C(Nc1ccccc1)c1cc(O)c(O)c(O)c1`: at DNA topoisomerase 1 [3], the IC50 was more than 100 µM.
As to `O=C(Nc1cccc(NC(=O)c2ccc(O)cc2)c1)c1ccc(O)cc1`, on DNA topoisomerase 1 [3], the IC50 is more than 100 µM.
In the case of `O=C(Nc1nc2ccccc2s1)c1ccc(O)cc1`, at DNA topoisomerase 1 [3], the IC50 was more than 100 µM.
With `O=C(Nc1nc2ccccc2s1)c1cc(O)c(O)c(O)c1`, the IC50 on DNA topoisomerase 1 [3] was found to be 8.2 µM.
`CC(=O)Oc1cc(C(=O)Nc2ccccc2NC(=O)c2cc(OC(C)=O)c(OC(C)=O)c(OC(C)=O)c2)cc(OC(C)=O)c1OC(C)=O`: the IC50 on DNA topoisomerase 1 [3] stood at 4.7 µM.
